This is an account of results in the EternaBench riboswitch data.

The data set has as its system MS2 coat protein. The data set is described as follows: apparent Kd, MS2 coat protein; higher = weaker binding; RNA-MaP array; FMN 200 µM where present. Summed up: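 The apparent Kd is the median of filtered binding-curve fits, one per cluster, to green signal normalised to red-channel RNA signal and control-cluster median Fmax. The clusters were on Illumina sequencing chips, and stalled E. coli RNA polymerase had transcribed the designs on them. Titration used SNAP-549-labelled MS2 coat protein from 0.7 or 1.5 nM, doubling to 3 µM, without and then with constant ligand, in 100 mM Tris-HCl pH 7.5, 80 mM KCl, 4 mM MgCl2, BSA, DTT, yeast tRNA and Tween-20.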

The mark [1] stands for this setting: designed as: OFF switch for flavin mononucleotide, no ligand.
[2] abbreviates: ligand present: flavin mononucleotide, designed as: OFF switch for flavin mononucleotide.
Setting [3] is: designed as: ON switch for flavin mononucleotide, no ligand.
Where [4] appears, read: ligand present: flavin mononucleotide, designed as: ON switch for flavin mononucleotide.

For “UUUAAGUCAGGAUAUCGUUAAUUUAAUAAAUUAUUUUAAUUCGAGAAGGGACAUGAGGAUCACCCAUGUAAUUU”, the “apparent Kd” value under setting [1] stood at 33.2 nM and the “apparent Kd” value under setting [2] was determined as 48.6 nM.

For the sequence “AAAUAAAGCAGUGUGGUAAGAUCACAUGAGGAUCACCCAUGUAAGGAUAUCUGUCCUAAAAGGACAGAGAAGGUACGUCACUGC”, the “apparent Kd” value is, setting by setting: under setting [1], 18.9 nM; under setting [2], 79.6 nM.

Regarding “UGUAUGUAGGCAGGAUAUACAUGAAUAUAUAUGAUGUAGUAUGAUGUAACAUGAGGAUCACCCAUGUAGAAGGGCCGGUGUAUG”, the “apparent Kd” value stood at 69.2 nM under setting [1] and 154 nM under setting [2].

As for “UGAACUAUGUAGAAGGCCCUCAUGAAAAUGAAGGGAGGAUAUACAUGAGGAUCACCCAUGUGAAGAGCAAGAGGGUUUAACAGA”, the “apparent Kd” value reads like this: under setting [1], 149 nM; under setting [2], 172 nM.

On to “AUAAUGUAAGGAUAUCAGUCGACUAGCUUCGGCUAGUCGACUGAGAAGGUACAUGAGGAUCACCCAUGUGUUUC”, for which the “apparent Kd” value by setting is: under setting [1], 37.7 nM; under setting [2], 209 nM.

Turning to “GAAAAACAUGAGGAUCACCCAUGUAAGGAUAUGCUGAAAAAACACUGGAAACAGUGCAGCAGAAGGUACAAAAG”, the “apparent Kd” value was found to be 65.1 nM under setting [1] and 103 nM under setting [2].

Take “CGACAUUUAGGAUAUACGGUUAUUGAGGUUUUUGUUAGUCGACAUGAGGAUCACCCAUGUAGAAGGAAAUGAGU”: the “apparent Kd” value under setting [1] came out at 34.6 nM and the “apparent Kd” value under setting [2] was 49.4 nM.

In the case of “CUCGAGUUAGGAUAUCGAACGUAACAAGCGGGAACUCCCGCCGAGAAGGAACAUGAGGAUCACCCAUGUGAAAA”, the “apparent Kd” value is 23.2 nM under setting [1] and 22.2 nM under setting [2].

With “GUCGGAAACGACAAAAGUAUGGAUCCAGAAGGCAUGUACAUGAGGAUCACCCAUGUCUAAAGAUAUGAGGAUAUGGAUCCAUAC”, the “apparent Kd” value was 6.71 nM under setting [3] and 5.18 nM under setting [4].

Turning to “AUCAGCUCGUCAGGAUAUACGUCACUGCGUCAGCAGUGUGGUAAGAUUACAUGAGGAUCACCCAUGUAGAAGGGACGAGCUGAU”, the “apparent Kd” value under setting [1] is 6.38 nM and the “apparent Kd” value under setting [2] was 8.59 nM.

On to “GGAUGUCAAAGACAUCCUAAACGAACAUGAGGAUCACCCAUGUAGGAUAUGCUACUCAAAGAGUAGCAGAAGGACAUGUGCCUU”, for which the “apparent Kd” value under setting [1] came out at 35 nM and the “apparent Kd” value under setting [2] came out at 238 nM.

In the case of “AUCAGCUCGUCAGGAUAUACGUCACUGCGUUAGCAGUGUGGUAAGAUCACAUGAGGAUCACCCAUGUAGAAGGGACGAGCUGAU”, the “apparent Kd” value was found to be 13.8 nM under setting [1] and 263 nM under setting [2].

For the sequence “ACGAGGCUAGGAUAUACACAUCUGAUGACUCAUCCUAAAACACAUGAGGAUCACCCAUGUAGAAGGAGCAAAUA”, the “apparent Kd” value by setting is: under setting [1], 20.3 nM; under setting [2], 15.1 nM.

Consider “GGAUGACAUAGUCAUCCUUAACGAACAUGAGGAUCACCCAUGUAGGAUAUGCUACUCAAAGAGUAGCAGAAGGGCAUGUGUCUU”, for which the “apparent Kd” value reads like this: under setting [1], 30.6 nM; under setting [2], 68.8 nM.

As for “CAGCUGAAAGUCAGGAUAUCUAGAGCUUCGGCUCUAGAGAAGGGACAUGAGGAUCACCCAUGUGGUCACAGCUG”, the “apparent Kd” value runs as follows: under setting [1], 1420 nM; under setting [2], 149 nM.

For the sequence “GUCGUGUGAGGAUAUGGAUAGACGCAGUGACAGUAAGCGACCUAGAAGGCACAUGAGGAUCACCCAUGUAUGUG”, the “apparent Kd” value worked out at 45.5 nM under setting [1] and 84.1 nM under setting [2].

As for “UGUAAGAUGCAGAAGGUGUUAGCUAGAGCUACGACAUGAGGAUCACCCAUGUACUAGAAACAGUACAAGGAUAUGCAUCUUACA”, the “apparent Kd” value by setting is: under setting [3], 18.3 nM; under setting [4], 6.12 nM.

Take “GGAUAGGACAGAGGAUAUACGUGCAAGAGAUACUAGCAAAAUUUCCUCACAUGAGGAUCACCCAUGUAGAAGGCUGUCCUAUCG”: the “apparent Kd” value runs as follows: under setting [1], 57.4 nM; under setting [2], 331 nM.

Take “GGCAAAUGAGCAGGAUAUACAGUACAUGCCUAAUGGAUUCACGCACAUGAGGAUCACCCAUGUACGUAGAAGGGCUCCGAGGAG”: the “apparent Kd” value runs as follows: under setting [1], 12.2 nM; under setting [2], 14.4 nM.

As to “GCGGGUCCGGAGAAGGGUACCGUGGGUAUGAUACAUGAGGAUCACCCAUGUACAGGAUAUCCGGCAAAGAUGUGGCUAAGAGGG”, the “apparent Kd” value runs as follows: under setting [1], 257 nM; under setting [2], 34.5 nM.

For the sequence “CGAUGAGGUGUGAGGAUAUCGUGUUCGAAAGAACGUGAGAAGGCACAUGAGGAUCACCCAUGUGAACCUUGUCG”, the “apparent Kd” value turned out to be 16.9 nM under setting [1] and 18.8 nM under setting [2].

On to “GCUAUAGAUGUAGGAUAUCAUAUAGAAGCUAUGUGAGAAGGACAUGAGGAUCACCCAUGUCAAUGGAUGGAGAGAAGUUAUGGC”, for which the “apparent Kd” value runs as follows: under setting [1], 75.3 nM; under setting [2], 104 nM.

As to “UGGACUGGGCAGAAGGGACAUGAGGAUCACCCAUGUCUUGGGCUACUUCAGUCAGGAUAUGCCCAUUGAAUAUCCGUGCAACAA”, the “apparent Kd” value reads like this: under setting [1], 15.4 nM; under setting [2], 76.9 nM.

For the sequence “AAAUCAGCAGGAUAUACGAUUUUAUGCUAGAUAGAGGGACCACAUGAGGAUCACCCAUGUAGAAGGGCUAGAUA”, the “apparent Kd” value was found to be 24.6 nM under setting [1] and 26.4 nM under setting [2].

In the case of “GCGUUUGUAUCACAUGUAUUACAUGAGGAUCACCCAUGUUACUAGGAUAUGUAUUAGUAUUUUCAACAGAAGGAGUAAGAACGC”, the “apparent Kd” value reads like this: under setting [1], 18.8 nM; under setting [2], 23.5 nM.

For the sequence “CUGUGACGGUGCGCAAGUGGACGUAGAAGGGUCACAUGAGGAUCACCCAUGUGGGCCUGCUAGUGACAGGAUAUACGUUCGUGC”, the “apparent Kd” value under setting [2] was 65.2 nM.

Take “GCGACGAAAGUCGAACGAUGUAGCAGAAGGACAUGAGGAUCACCCAUGUCAGCUGUAACAGCCAUGUAGGAUAUGCUACAUCGU”: the “apparent Kd” value by setting is: under setting [1], 4.18 nM; under setting [2], 5.27 nM.

On to “AAGAAACAUGAGGAUCACCCAUGUAGAAAUAUGGGAGGAUAUACGAGGACGAAAGUCAAAGUAGAAGGCCUAAGAA”, for which the “apparent Kd” value under setting [3] is 56.9 nM and the “apparent Kd” value under setting [4] stood at 27.4 nM.

Turning to “GGACAUGAGGAUCACCCAUGUUCUCCAGAAGGCCGUACAUUUAAAAGUGGAUGGAUUAGUGUUGCGGAGGAUAUGGAGGUGCAA”, the “apparent Kd” value under setting [3] is 77.1 nM and the “apparent Kd” value under setting [4] was 16.7 nM.

Take “GUUUUGAUAGGAUAUACAUGAGGAUCACCCAUGUCCCACCCGUUACCUAUGACCAUAUGUAGAAGGAUCGUUUG”: the “apparent Kd” value reads like this: under setting [1], 98.1 nM; under setting [2], 83.9 nM.

“AAUCUGUAGCAGAAGGUCAUUUUUAUAAAUAAACUGGUGACAUGAGGAUCACCCAUGUAAACGUUGAAGGAUAUGCAUUCUAUU”: the “apparent Kd” value runs as follows: under setting [1], 44.9 nM; under setting [2], 52.5 nM.

“AUGCUUCACACAGGAUAUACAUGAGGAUCACCCAUGUGUCCUCCGUAGCUGACACGAGCUACGCUGUAGAAGGGUGUGAAGCAU”: the “apparent Kd” value reads like this: under setting [1], 234 nM; under setting [2], 223 nM.

For the sequence “AUGAGAAAAGCAGGAUAUCUAUUGUCUCAGAAACAUGAGGAUCACCCAUGUAGAGAAGGGCUAAGACCGACUCUUCGGAGUUGA”, the “apparent Kd” value stood at 9.66 nM under setting [1] and 9.77 nM under setting [2].

Take “GUGCGUGGCUAGGAUAUUGUGGAGUUUAGUCAGCGAGAAGGAGCCACAUGAGGAUCACCCAUGUGGUGUUGCUC”: the “apparent Kd” value stood at 40.5 nM under setting [1] and 101 nM under setting [2].

In the case of “GGGACCGUACUCCUGUUGUACUCUGAGGAUAUCCGUUACGGACAUGAGGAUCACCCAUGUACGGCGGAGAAGGCAGAUCUCAUA”, the “apparent Kd” value reads like this: under setting [3], 6.44 nM; under setting [4], 5.26 nM.

Take “AUAUCAAGCAAGGAUAUGCAAAUGGUUAUUUAUGCAGAAGGUGCGACAUGAGGAUCACCCAUGUUUCUGGGUUU”: the “apparent Kd” value by setting is: under setting [1], 87.7 nM; under setting [2], 134 nM.

Consider “CGCACUGAUAGAGGAUAUGUUUAACAUGAGGAUCACCCAUGUGUACAAGGAUCAAUAUAUAAGUAACAGAAGGCUAUUAGUGCG”, for which the “apparent Kd” value is, setting by setting: under setting [1], 13.9 nM; under setting [2], 13.4 nM.

Consider “GUAGCAUACCGAGGAUAUUCUGGGCUUAAAUAAACAUGAGGAUCACCCAUGUGGCGAAAGCCUAGGGAGAAGGCGGAAUGCUAC”, for which the “apparent Kd” value amounted to 13.7 nM under setting [3] and 13 nM under setting [4].

Consider “AUGUCUUAGUAGAAGGGACAUCGGCUGGUAAGCAUCAUCUCCUUCUCACAUGAGGAUCACCCAUGUCAGGAUAUACUAAGAUAC”, for which the “apparent Kd” value under setting [2] turned out to be 38.5 nM.

On to “CGUCCUUAGUGAGGAUAUCAGAAACUACGGAAAUGAGAAGGCACAUGAGGAUCACCCAUGUAAAUAACGGCCGGUCUUGGCAGC”, for which the “apparent Kd” value was 7.27 nM under setting [1] and 15.2 nM under setting [2].

For “AUAUGAUAGAUAGGAUAUACUGAGGUUGAAUGGGUAGAAGGAUCGAUAGGGAAGACUACAUGAGGAUCACCCAUGUUGUGUAUU”, the “apparent Kd” value by setting is: under setting [3], 151 nM; under setting [4], 81.6 nM.

Consider “GGCCCGGGAGGAUAUACAUGAGGAUCACCCAUGUGCUUCGGCUUGAUCAAGUUGAAGUGUAGAAGGCCCGGGCC”, for which the “apparent Kd” value under setting [1] stood at 14.2 nM and the “apparent Kd” value under setting [2] was 21 nM.

“GGCGAACAUGAGGAUCACCCAUGUCAGGAUAUCUCUCGCGUUGAAUUGAGGGUGUGUGAGAGAAGGGAUAUGUA”: the “apparent Kd” value under setting [1] amounted to 49.7 nM and the “apparent Kd” value under setting [2] came to 49.9 nM.

For the sequence “GGGCCGCUACGCCGGCUCCACGCACAGGAUAUGCAGUUACAUGAGGAUCACCCAUGUGGCCAUGUGCAGAAGGGUGGUUCGCGA”, the “apparent Kd” value reads like this: under setting [3], 85.3 nM; under setting [4], 28.6 nM.

For the sequence “AAGAAGUCAGGAUAUCGUUAAUUUAGUUGUUUGUAUUAGUUCGAGAAGGGACAUGAGGAUCACCCAUGUAAGAA”, the “apparent Kd” value turned out to be 35.2 nM under setting [1] and 42.7 nM under setting [2].

Regarding “GUAGCUACAUGAGGAUCACCCAUGUAGGAUAUCGCUAUUGUAAUCAUGUUACAUGAUUACAAUAGCGAGAAGGACGUGAGCUAC”, the “apparent Kd” value under setting [1] was found to be 8.39 nM and the “apparent Kd” value under setting [2] came out at 8.7 nM.

As for “GCCAGAGCAGGAUAUUCAAUAAUCCACAUGAGGAUCACCCAUGUCUAGCGAAAGCUAGAGGGAGAAGGGCUCUGGC”, the “apparent Kd” value amounted to 79.3 nM under setting [1] and 33.7 nM under setting [2].

“CUGGGUUAGGAGAAGGGCUAGAGUGUGAUAUAUUUGCCCGCGAGCACAUGAGGAUCACCCAUGUAGCAGGAUAUCCAAACCGGU”: the “apparent Kd” value under setting [1] was 7.33 nM and the “apparent Kd” value under setting [2] is 19.5 nM.
